Data taken from ChEMBL document CHEMBL2346621, “Discovery of novel tricyclic indole derived inhibitors of HCV NS5B RNA dependent RNA polymerase” (Bioorg Med Chem, 2013).
pEC50, pIC50: −log10 of the molar value.

Legend:
[1] = AUC (0 to 6 hrs) in rat at 10 mg/kg, po; type: ADME, organism-based; parameters: time < 6 hr, dose 10 mg/kg, route oral; settings: plasma
Method in brief: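 Rapid rat assay: single oral 10 mg/kg dose in 0.4% HPMC. Plasma AUC integrated over 0–6 h after dosing (AUC0–6 h).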

[2] = Cytotoxicity against human hepatoma cells assessed as cell viability by MTS assay; type: cell-based
Method in brief: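 Cellular toxicity was measured by MTS assay, with GAPDH also used as an internal control, and expressed as CC50.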

Hepatitis C virus [3] = test: Antiviral activity against Hepatitis C virus infected in human hepatoma cells assessed as reduction in replicon RNA level; type: functional, organism-based, Hepacivirus hominis
Method in brief: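 Replicon-bearing hepatoma cells were used. EC50 is the concentration that reduces viral RNA levels by 50%.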

Hepatitis C virus [4] = test: Inhibition of HCV-1b Con-1 C-terminal His6x-tagged NS5B delta21 RNA dependent RNA polymerase expressed in Escherichia coli JM109 (DE3) assessed as [alpha-33P]CTP incorporation in RNA after 30 mins by scintillation counting analysis; parameters: species or system Hepatitis C virus subtype 1b; settings: Con1, JM 109, 0.5 h

Structure (SMILES) | AUC(0-t) at 6 h [1] [µM·h] | CC50 [2] [nM] | pEC50 (Hepatitis C virus [3]) | pIC50 (Hepatitis C virus [4])
Cc1ccccc1Cn1c(C(=O)NS(C)(=O)=O)c(-c2ccc[nH]c2=O)c2c3occc3ccc21 | 1.2 | > 10000 | 7.30 | 8.00
O=C(NS(=O)(=O)Cc1ccccc1)c1c(-c2ccc[nH]c2=O)c2cc(Cl)ccc2n1Cc1cc(F)ccc1F |  |  | 6.00 | 8.00
O=C(O)c1c(-c2ccc[nH]c2=O)c2c3c(ccc2n1Cc1cc(F)ccc1F)CCC3 | 104 | > 10000 | 5.46 | 7.57
O=C(O)c1c(-c2ccc[nH]c2=O)c2c3c(ccc2n1Cc1cc(F)ccc1F)OC(F)(F)O3 |  | > 10000 | 5.70 | 8.15
O=C(O)c1c(-c2ccc[nH]c2=O)c2c3scnc3ccc2n1Cc1cc(F)ccc1F | 104 | > 10000 |  | 5.77
O=C(O)c1c(-c2ccc[nH]c2=O)c2c3ncsc3ccc2n1Cc1cc(F)ccc1F |  | > 10000 | 6.15 | 8.05
O=C(O)c1c(-c2ccc[nH]c2=O)c2c3ccoc3ccc2n1Cc1cc(F)ccc1F |  | > 10000 | 5.51 | 7.47
O=C(O)c1c(-c2ccc[nH]c2=O)c2c3occc3ccc2n1Cc1cc(F)ccc1F | 146 | > 10000 | 6.80 | 7.51
O=C(O)c1c(-c2ccc[nH]c2=O)c2c3c(ccc2n1Cc1cc(F)ccc1F)CCO3 | 11 | > 10000 | 6.34 | 8.10
Cc1coc2c1ccc1c2c(-c2ccc[nH]c2=O)c(C(=O)O)n1Cc1cc(F)ccc1F |  | > 10000 |  | 5.54
CCc1coc2c1ccc1c2c(-c2ccc[nH]c2=O)c(C(=O)O)n1Cc1cc(F)ccc1F |  | > 10000 |  | < 5.30
O=C(O)c1c(-c2ccc[nH]c2=O)c2c3occ(Cl)c3ccc2n1Cc1cc(F)ccc1F |  | > 10000 | 6.92 | 8.15
Cc1cc2ccc3c(c(-c4ccc[nH]c4=O)c(C(=O)O)n3Cc3cc(F)ccc3F)c2o1 |  | > 10000 | 5.70 | 7.68
CS(=O)(=O)NC(=O)c1c(-c2ccc[nH]c2=O)c2c3occc3ccc2n1Cc1cc(F)ccc1F | 11 | > 10000 | 7.30 | 8.05
CCS(=O)(=O)NC(=O)c1c(-c2ccc[nH]c2=O)c2c3occc3ccc2n1Cc1cc(F)ccc1F | 0.7 | > 10000 | 6.96 | 8.22
CC(C)S(=O)(=O)NC(=O)c1c(-c2ccc[nH]c2=O)c2c3occc3ccc2n1Cc1cc(F)ccc1F | 1 | > 10000 | 7.30 | 8.10
O=C(NS(=O)(=O)C1CC1)c1c(-c2ccc[nH]c2=O)c2c3occc3ccc2n1Cc1cc(F)ccc1F |  | > 10000 | 7.30 | 7.80
CS(=O)(=O)NC(=O)c1c(-c2ccc[nH]c2=O)c2c3occc3ccc2n1Cc1ccc(F)cc1F | 2.4 | > 10000 | 7.10 | 7.51
CS(=O)(=O)NC(=O)c1c(-c2ccc[nH]c2=O)c2c3occc3ccc2n1Cc1ccccc1F | 9.5 | > 10000 | 7.00 | 8.10
Cc1ccc(Cn2c(C(=O)NS(C)(=O)=O)c(-c3ccc[nH]c3=O)c3c4occc4ccc32)c(C)c1 |  | > 10000 | 7.22 | 8.22
CS(=O)(=O)NC(=O)c1c(-c2ccc[nH]c2=O)c2c3occc3ccc2n1Cc1cc(C(N)=O)ccc1F |  | > 10000 | 7.52 | 8.00
Cc1cccc(Cn2c(C(=O)NS(C)(=O)=O)c(-c3ccc[nH]c3=O)c3c4occc4ccc32)c1F | 0.3 | > 10000 | 7.52 | 8.52
CS(=O)(=O)NC(=O)c1c(-c2ccc[nH]c2=O)c2c3occc3ccc2n1Cc1ccccc1Cl |  | > 10000 | 7.30 | 8.52
